Assay results as given in paper PMC5099076 (Journal of medicinal chemistry, 2015).

Columns and labels:
[1] = biological target: T1, PIF pocket of PDK1 (Homo sapiens, UniProt O15530); assay: Fluorescence polarization; type: binding
T1 sequence (O15530 1-556): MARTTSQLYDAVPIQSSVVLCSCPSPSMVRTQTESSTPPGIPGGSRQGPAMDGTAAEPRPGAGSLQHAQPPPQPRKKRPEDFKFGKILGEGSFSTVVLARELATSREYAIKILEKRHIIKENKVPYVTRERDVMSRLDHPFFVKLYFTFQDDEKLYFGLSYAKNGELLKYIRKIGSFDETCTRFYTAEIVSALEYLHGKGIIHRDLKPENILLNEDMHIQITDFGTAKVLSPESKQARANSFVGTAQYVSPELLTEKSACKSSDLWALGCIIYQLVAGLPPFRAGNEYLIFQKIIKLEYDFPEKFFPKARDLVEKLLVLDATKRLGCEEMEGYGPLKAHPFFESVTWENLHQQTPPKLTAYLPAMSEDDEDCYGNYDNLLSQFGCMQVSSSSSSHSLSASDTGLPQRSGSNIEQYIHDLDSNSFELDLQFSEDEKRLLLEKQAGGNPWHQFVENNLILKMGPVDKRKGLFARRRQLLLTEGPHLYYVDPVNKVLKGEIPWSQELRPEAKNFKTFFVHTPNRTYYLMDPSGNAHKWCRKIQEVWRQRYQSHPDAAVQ

[2] = biological target: T2, PDK1 (Homo sapiens, UniProt O15530); type: biochemical; conditions: short peptide substrate, in vitro
T2 sequence (O15530 1-556): T1 sequence (O15530 1-556)

[3] = tested on: cruzain; assay: Cruzain assay; type: biochemical; conditions: unrelated enzyme, test for aggregation-based mechanism
Procedure, shortened: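 Test compound preincubated 5 min with 0.8 nM cruzain in 100 mM sodium acetate, pH 5.5, 5 mM DTT, with 0.01% Triton X-100 added where indicated. Reaction started with Z-FR-AMC; final 0.4 nM cruzain, 2.5 μM substrate, 0.5% DMSO. Fluorescence increase (ex 355/em 460 nm) recorded over 5 min. Run in duplicate; DMSO-only controls.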

[4] = Dynamic light scattering; type: physicochemical; conditions: under assay conditions
Procedure, shortened: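 Concentrated DMSO stocks of test compound diluted in assay buffer to a final 3.2% DMSO. Light scattering read with a 55 mW laser at 826.6 nm, 100% laser power, detector at 90°. Single-point measurements reported.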

| Binding to PDK1 (in words) ([1]; FP competitive binding assay) | Structure (SMILES) | Maximal stimulation of PDK1 activity [2] | Nonspecific inhibition of cruzain [3] | Formation of colloidal aggregates [4] | LE (ligand efficiency) ([1]; binding energy (ΔG, kcal/mol) per non-hydrogen atom) |
| --- | --- | --- | --- | --- | --- |
| negligible | O=C(O)C/C(=C/c1cccc(C(F)(F)F)c1)c1nc2ccccc2o1 [compound 2] | – | – | – | – |
| – | O=P(O)(O)[C@H](NC[C@@H]1CCCc2ccccc21)c1ccc(F)cc1 [compound 3] | ~ 1.8 fold | nor did either compound nonspecifically inhibit | Neither compound formed colloidal aggregates | – |
| – | Cc1ccc(OCCSc2nc3ccccc3n2CC(=O)O)c(C)c1 [compound 1] | ~ 1.8 fold | nor did either compound nonspecifically inhibit | Neither compound formed colloidal aggregates | 0.25 kcal/mol per non-hydrogen atom |
